{"source": "paper PMC3149718", "about": "(Molecular and cellular biochemistry, 2011)", "key": {"[1]": {"target": "T1, Cy3-labeled CPTI WT 89-residue peptide (Rattus norvegicus, UniProt P32198)", "T1 sequence (P32198 381-469)": "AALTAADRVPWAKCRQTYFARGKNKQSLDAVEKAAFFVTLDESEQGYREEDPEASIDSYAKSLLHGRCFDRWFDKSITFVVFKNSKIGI", "assay": "FRET between Cy3-labeled CPTI peptide and Cy5-labeled LCFA-CoA binding proteins", "conditions": "Cy5-labeled acceptor protein; for Sensitized Emission R (intermolecular distance): donor Cy3-CPTI WT"}, "[2]": {"target": "T2, wild-type CPTI in mitochondria from yeast (Rattus norvegicus, UniProt P32198)", "T2 sequence (P32198 1-773)": "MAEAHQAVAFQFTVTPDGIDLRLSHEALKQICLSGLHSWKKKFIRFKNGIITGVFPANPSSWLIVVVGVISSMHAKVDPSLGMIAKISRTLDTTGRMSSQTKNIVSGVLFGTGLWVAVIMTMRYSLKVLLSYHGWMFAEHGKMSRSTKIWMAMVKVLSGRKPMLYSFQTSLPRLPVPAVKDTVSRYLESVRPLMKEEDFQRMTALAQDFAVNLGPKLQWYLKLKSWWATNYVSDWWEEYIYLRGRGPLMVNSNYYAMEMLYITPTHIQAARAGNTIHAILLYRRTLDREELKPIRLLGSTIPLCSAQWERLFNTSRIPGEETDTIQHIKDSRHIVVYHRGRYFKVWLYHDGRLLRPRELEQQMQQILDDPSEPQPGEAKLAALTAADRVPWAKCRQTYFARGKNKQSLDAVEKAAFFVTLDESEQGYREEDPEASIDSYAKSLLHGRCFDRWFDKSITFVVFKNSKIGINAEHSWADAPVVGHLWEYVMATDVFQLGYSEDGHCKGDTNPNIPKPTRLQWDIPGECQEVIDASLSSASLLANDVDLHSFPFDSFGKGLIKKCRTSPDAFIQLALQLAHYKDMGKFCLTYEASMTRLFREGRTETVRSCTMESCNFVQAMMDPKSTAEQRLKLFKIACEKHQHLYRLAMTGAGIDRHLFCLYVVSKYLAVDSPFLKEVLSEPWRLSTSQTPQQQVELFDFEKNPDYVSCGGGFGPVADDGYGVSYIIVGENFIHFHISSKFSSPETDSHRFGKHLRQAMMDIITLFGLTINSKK", "assay": "CPTI activity assay", "format": "biochemical", "how_it_was_run": "(§1)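 Mitochondria isolated from yeast strains expressing wild-type or mutant CPTI were assayed by forward exchange with L-[methyl-3H]carnitine at a fixed 1.0 mM carnitine, using 150 µg mitochondrial protein. […] Incubation was 5 min at 30°C and was stopped with 6% perchloric acid. Values are mean ± SE.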"}, "[3]": {"target": "T3, W391A mutant CPTI in mitochondria from yeast (Rattus norvegicus, UniProt P32198, W391A)", "T3 sequence (P32198 1-773 W391A)": "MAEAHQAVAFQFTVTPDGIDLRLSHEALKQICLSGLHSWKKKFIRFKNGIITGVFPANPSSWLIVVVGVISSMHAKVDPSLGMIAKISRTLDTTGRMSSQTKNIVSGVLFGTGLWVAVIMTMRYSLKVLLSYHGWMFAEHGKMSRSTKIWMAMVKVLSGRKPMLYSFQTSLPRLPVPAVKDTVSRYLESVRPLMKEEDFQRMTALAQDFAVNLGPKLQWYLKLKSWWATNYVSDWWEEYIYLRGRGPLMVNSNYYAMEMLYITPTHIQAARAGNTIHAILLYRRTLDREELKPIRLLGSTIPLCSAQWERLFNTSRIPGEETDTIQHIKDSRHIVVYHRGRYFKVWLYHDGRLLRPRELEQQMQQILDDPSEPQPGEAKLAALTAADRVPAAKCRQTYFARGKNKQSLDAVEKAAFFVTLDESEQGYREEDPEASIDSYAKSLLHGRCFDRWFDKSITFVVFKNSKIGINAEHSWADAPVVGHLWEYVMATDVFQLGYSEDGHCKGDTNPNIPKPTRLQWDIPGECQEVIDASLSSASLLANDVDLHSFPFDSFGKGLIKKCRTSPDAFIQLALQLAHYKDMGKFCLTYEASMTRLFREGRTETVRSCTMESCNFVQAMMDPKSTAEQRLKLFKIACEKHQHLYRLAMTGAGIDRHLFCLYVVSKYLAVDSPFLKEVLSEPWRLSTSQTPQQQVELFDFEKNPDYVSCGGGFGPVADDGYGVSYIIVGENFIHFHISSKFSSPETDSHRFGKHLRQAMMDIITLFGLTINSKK", "assay": "CPTI activity assay", "format": "biochemical", "how_it_was_run": "as §1"}, "[4]": {"target": "T4, W452A mutant CPTI in mitochondria from yeast (Rattus norvegicus, UniProt P32198, W452A)", "T4 sequence (P32198 1-773 W452A)": "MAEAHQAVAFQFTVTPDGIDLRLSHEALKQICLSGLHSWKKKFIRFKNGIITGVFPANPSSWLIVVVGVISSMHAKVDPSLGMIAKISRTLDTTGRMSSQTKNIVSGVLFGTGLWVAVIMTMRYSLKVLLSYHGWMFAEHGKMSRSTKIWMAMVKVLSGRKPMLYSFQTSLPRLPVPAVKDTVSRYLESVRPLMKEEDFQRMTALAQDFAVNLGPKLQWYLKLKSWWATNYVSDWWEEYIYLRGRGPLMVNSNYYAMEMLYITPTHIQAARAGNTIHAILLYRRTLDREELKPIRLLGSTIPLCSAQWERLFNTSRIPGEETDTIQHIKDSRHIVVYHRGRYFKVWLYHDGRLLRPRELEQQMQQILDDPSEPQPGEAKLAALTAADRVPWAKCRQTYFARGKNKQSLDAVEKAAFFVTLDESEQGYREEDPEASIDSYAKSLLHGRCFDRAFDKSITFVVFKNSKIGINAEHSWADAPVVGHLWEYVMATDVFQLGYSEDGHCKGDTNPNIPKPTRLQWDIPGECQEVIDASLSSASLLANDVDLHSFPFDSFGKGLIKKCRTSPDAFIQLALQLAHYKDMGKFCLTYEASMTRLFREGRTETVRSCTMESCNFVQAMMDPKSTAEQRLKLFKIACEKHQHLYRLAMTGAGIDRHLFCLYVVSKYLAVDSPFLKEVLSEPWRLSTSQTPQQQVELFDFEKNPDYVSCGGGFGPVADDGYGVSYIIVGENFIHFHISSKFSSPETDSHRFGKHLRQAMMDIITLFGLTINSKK", "assay": "CPTI activity assay", "format": "biochemical", "how_it_was_run": "as §1"}, "[5]": {"target": "T5, Cy3-labeled W391A 89-residue CPTI peptide (Rattus norvegicus, UniProt P32198, W391A)", "T5 sequence (P32198 381-469 W391A)": "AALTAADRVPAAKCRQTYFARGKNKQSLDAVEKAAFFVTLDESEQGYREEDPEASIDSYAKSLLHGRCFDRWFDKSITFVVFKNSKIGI", "assay": "FRET between Cy3-labeled CPTI peptide and Cy5-labeled LCFA-CoA binding proteins", "conditions": "donor Cy3-W391A, Cy5-labeled acceptor protein"}, "[6]": {"target": "T6, Cy3-labeled W452A 89-residue CPTI peptide (Rattus norvegicus, UniProt P32198, W452A)", "T6 sequence (P32198 381-469 W452A)": "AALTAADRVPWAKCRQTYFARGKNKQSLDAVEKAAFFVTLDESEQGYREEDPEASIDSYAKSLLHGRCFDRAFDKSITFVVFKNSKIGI", "assay": "FRET between Cy3-labeled CPTI peptide and Cy5-labeled LCFA-CoA binding proteins", "conditions": "donor Cy3-W452A, Cy5-labeled acceptor protein"}, "[7]": {"conditions": "donor protein 15uM, palmitoyl-CoA to protein molar ratio 7.41"}, "[8]": {"conditions": "donor protein 30uM, palmitoyl-CoA to protein molar ratio 3.70"}, "[9]": {"conditions": "donor protein 60uM, palmitoyl-CoA to protein molar ratio 1.85"}}}
{"molecule": "CytoC: Cytochrome C purchased from Sigma Aldrich, used as control protein [reference compound]", "values": [{"measurement": "Sensitized Emission Kd", "setting": "[1]; donor Cy3-CPTI WT 30 nM, PBS 24°C", "value": "no FRET or binding was observed"}]}
{"molecule": "SCP-2: Human recombinant sterol carrier protein-2 (protein, UniProt P22307 1-547, looked up, Cy5 label) Sterol carrier protein 2: MSSSPWEPATLRRVFVVGVGMTKFVKPGAENSRDYPDLAEEAGKKALADAQIPYSAVDQACVGYVFGDSTCGQRAIYHSLGMTGIPIINVNNNCATGSTALFMARQLIQGGVAECVLALGFEKMSKGSLGIKFSDRTIPTDKHVDLLINKYGLSAHPVAPQMFGYAGKEHMEKYGTKIEHFAKIGWKNHKHSVNNPYSQFQDEYSLDEVMASKEVFDFLTILQCCPTSDGAAAAILASEAFVQKYGLQSKAVEILAQEMMTDLPSSFEEKSIIKMVGFDMSKEAARKCYEKSGLTPNDIDVIELHDCFSTNELLTYEALGLCPEGQGATLVDRGDNTYGGKWVINPSGGLISKGHPLGATGLAQCAELCWQLRGEAGKRQVPGAKVALQHNLGIGGAVVVTLYKMGFPEAASSFRTHQIEAVPTSSASDGFKANLVFKEIEKKLEEEGEQFVKKIGGIFAFKVKDGPGGKEATWVVDVKNGKGSVLPNSDKKADCTITMADSDFLALMTGKMNPQSAFFQGKLKITGNMGLAMKLQNLQLQPGNAKL", "values": [{"measurement": "CPTI activity, WT", "setting": "[2]; [7]", "value": "31.7 ± 1.1", "unit": "nmol/min/mg"}, {"measurement": "CPTI activity, WT", "setting": "[2]; [8]", "value": "26.1 ± 1.1", "unit": "nmol/min/mg"}, {"measurement": "CPTI activity, WT", "setting": "[2]; [9]", "value": "16.5 ± 0.1", "unit": "nmol/min/mg"}, {"measurement": "CPTI activity, W391A", "setting": "[3]; [7]", "value": "4.7 ± 0.1", "unit": "nmol/min/mg"}, {"measurement": "CPTI activity, W391A", "setting": "[3]; [8]", "value": "5.7 ± 0.2", "unit": "nmol/min/mg"}, {"measurement": "CPTI activity, W391A", "setting": "[3]; [9]", "value": "4.5 ± 0.1", "unit": "nmol/min/mg"}, {"measurement": "CPTI activity, W452A", "setting": "[4]; [7]", "value": "0.8 ± 0.2", "unit": "nmol/min/mg"}, {"measurement": "CPTI activity, W452A", "setting": "[4]; [8]", "value": "1.2 ± 0.2", "unit": "nmol/min/mg"}, {"measurement": "CPTI activity, W452A", "setting": "[4]; [9]", "value": "0.9 ± 0.2", "unit": "nmol/min/mg"}]}
{"molecule": "L-FABP: Mouse recombinant liver fatty acid binding protein, delipidated (protein, Cy5 dye, approximately 1 dye per protein molecule (in the FRET assay only; unlabelled in circular dichroism)) MNFSGKYQLQSQENFEPFMKAIGLPEDLIQKGKDIKGVSEIVHEGKKIKLTITYGPKVVRNEFTLGEECELETMTGEKVKAVVKLEGDNKMVTTFKGIKSVTELNGDTITNTMTLGDIVYKRVSKRI", "values": [{"measurement": "Sensitized Emission R (intermolecular distance)", "setting": "[1]", "value": "56 ± 3", "unit": "Å"}, {"measurement": "Sensitized Emission R (intermolecular distance)", "setting": "[5]", "value": "50 ± 2", "unit": "Å"}, {"measurement": "Sensitized Emission R (intermolecular distance)", "setting": "[6]", "value": "82 ± 1", "unit": "Å"}, {"measurement": "CPTI activity, WT", "setting": "[2]; [7]", "value": "39.3 ± 2.5", "unit": "nmol/min/mg"}, {"measurement": "CPTI activity, WT", "setting": "[2]; [8]", "value": "37.6 ± 0.1", "unit": "nmol/min/mg"}, {"measurement": "CPTI activity, WT", "setting": "[2]; [9]", "value": "34.0 ± 0.1", "unit": "nmol/min/mg"}, {"measurement": "CPTI activity, W391A", "setting": "[3]; [7]", "value": "4.2 ± 0.1", "unit": "nmol/min/mg"}, {"measurement": "CPTI activity, W391A", "setting": "[3]; [8]", "value": "5.9 ± 0.1", "unit": "nmol/min/mg"}, {"measurement": "CPTI activity, W391A", "setting": "[3]; [9]", "value": "7.4 ± 0.1", "unit": "nmol/min/mg"}, {"measurement": "CPTI activity, W452A", "setting": "[4]; [7]", "value": "0.9 ± 0.2", "unit": "nmol/min/mg"}, {"measurement": "CPTI activity, W452A", "setting": "[4]; [8]", "value": "1.1 ± 0.1", "unit": "nmol/min/mg"}, {"measurement": "CPTI activity, W452A", "setting": "[4]; [9]", "value": "1.6 ± 0.1", "unit": "nmol/min/mg"}]}
{"molecule": "ACBP: Mouse recombinant acyl CoA binding protein (protein, Cy5 dye, approximately 1 dye per protein molecule (in the FRET assay only; unlabelled in circular dichroism)) MSQAEFDKAAEEVKRLKTQPTDEEMLFIYSHFKQATVGDVNTDRPGLLDLKGKAKWDSWNKLKGTSKESAMKTYVEKVDELKKKYGI", "values": [{"measurement": "Sensitized Emission R (intermolecular distance)", "setting": "[1]", "value": "56 ± 1", "unit": "Å"}, {"measurement": "Sensitized Emission R (intermolecular distance)", "setting": "[5]", "value": "65 ± 1", "unit": "Å"}, {"measurement": "Sensitized Emission R (intermolecular distance)", "setting": "[6]", "value": "65.8 ± 0.2", "unit": "Å"}, {"measurement": "CPTI activity, WT", "setting": "[2]; [7]", "value": "31.8 ± 2.1", "unit": "nmol/min/mg"}, {"measurement": "CPTI activity, WT", "setting": "[2]; [8]", "value": "27.6 ± 2.4", "unit": "nmol/min/mg"}, {"measurement": "CPTI activity, WT", "setting": "[2]; [9]", "value": "13.2 ± 0.1", "unit": "nmol/min/mg"}, {"measurement": "CPTI activity, W391A", "setting": "[3]; [7]", "value": "3.3 ± 0.1", "unit": "nmol/min/mg"}, {"measurement": "CPTI activity, W391A", "setting": "[3]; [8]", "value": "4.5 ± 0.9", "unit": "nmol/min/mg"}, {"measurement": "CPTI activity, W391A", "setting": "[3]; [9]", "value": "5.7 ± 0.1", "unit": "nmol/min/mg"}, {"measurement": "CPTI activity, W452A", "setting": "[4]; [7]", "value": "0.7 ± 0.2", "unit": "nmol/min/mg"}, {"measurement": "CPTI activity, W452A", "setting": "[4]; [8]", "value": "0.8 ± 0.2", "unit": "nmol/min/mg"}, {"measurement": "CPTI activity, W452A", "setting": "[4]; [9]", "value": "1.3 ± 0.1", "unit": "nmol/min/mg"}]}
